Tested on: not listed separately
Experiment: Half-life of washout rate of radioactivity from the cerebellum.
Format: ADME, tissue-based
Conditions: not given
Method in brief: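 Rats received the 11C tracer by tail vein (3-30 MBq, 350-450 ng, buffered saline), 3 per time point. Cerebellar radioactivity (%ID/g) was followed over time after injection, and the half-life of its washout was derived from that time course.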

Row | T1/2 [min] | SMILES
1 | 32.3 | CN(C)Cc1ccccc1Sc1ccc(C(F)(F)F)cc1N

Tested on: not listed separately
Experiment: Log P at pH 7.4
Format: physicochemical
Conditions: buffer, read-out: logD
Method in brief: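 Partition of the radiolabelled compound between 1-octanol and 0.02 M phosphate buffer at pH 7.4.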

Row | logD | SMILES
2 | 3.77 | CN(C)Cc1ccccc1Sc1ccc(C(F)(F)F)cc1N

Species: Rattus norvegicus
Experiment: Biodistribution of radioactivity in rat thalamus upon Tail-Vein injection of [11C]-labeled compound after 15 min
Format: ADME, organism-based
Conditions: in vivo, iv, 0.25 h

Row | ID/g [%] | SMILES
3 | 1.06 | CN(C)Cc1ccccc1Sc1ccc(C(F)(F)F)cc1N

Species: Rattus norvegicus
Experiment: Biodistribution of radioactivity in rat thalamus upon Tail-Vein injection of [11C]-labeled compound after 30 min
Format: ADME, organism-based
Conditions: in vivo, iv, 0.5 h

Row | ID/g [%] | SMILES
4 | 1.07 | CN(C)Cc1ccccc1Sc1ccc(C(F)(F)F)cc1N

Species: Rattus norvegicus
Experiment: Biodistribution of radioactivity in rat blood upon Tail-Vein injection of [11C]-labeled compound after 15 min
Format: ADME, organism-based
Conditions: in vivo, iv, 0.25 h

Row | ID/g [%] | SMILES
5 | 0.21 | CN(C)Cc1ccccc1Sc1ccc(C(F)(F)F)cc1N

Species: Rattus norvegicus
Experiment: Biodistribution of radioactivity in rat blood upon Tail-Vein injection of [11C]-labeled compound after 30 min upon
Format: ADME, organism-based
Conditions: in vivo, iv, 0.5 h

Row | ID/g [%] | SMILES
6 | 0.21 | CN(C)Cc1ccccc1Sc1ccc(C(F)(F)F)cc1N

Species: Rattus norvegicus
Experiment: Biodistribution of radioactivity in rat blood upon Tail-Vein injection of [11C]-labeled compound after 5 min
Format: ADME, organism-based
Conditions: in vivo, iv

Row | ID/g [%] | SMILES
7 | 0.35 | CN(C)Cc1ccccc1Sc1ccc(C(F)(F)F)cc1N

Species: Rattus norvegicus
Experiment: Biodistribution of radioactivity in rat blood upon Tail-Vein injection of [11C]-labeled compound after 60 min
Format: ADME, organism-based
Conditions: in vivo, iv, 1 h

Row | ID/g [%] | SMILES
8 | 0.12 | CN(C)Cc1ccccc1Sc1ccc(C(F)(F)F)cc1N

Species: Rattus norvegicus
Experiment: Biodistribution of radioactivity in rat cerebellum upon Tail-Vein injection of [11C]-labeled compound after 15 min
Format: ADME, organism-based
Conditions: in vivo, iv, 0.25 h

Row | ID/g [%] | SMILES
9 | 0.7 | CN(C)Cc1ccccc1Sc1ccc(C(F)(F)F)cc1N

Species: Rattus norvegicus
Experiment: Biodistribution of radioactivity in rat cerebellum upon Tail-Vein injection of [11C]-labeled compound after 30 min
Format: ADME, organism-based
Conditions: in vivo, iv, 0.5 h

Row | ID/g [%] | SMILES
10 | 0.47 | CN(C)Cc1ccccc1Sc1ccc(C(F)(F)F)cc1N

Species: Rattus norvegicus
Experiment: Biodistribution of radioactivity in rat cerebellum upon Tail-Vein injection of [11C]-labeled compound after 5 min
Format: ADME, organism-based
Conditions: in vivo, iv

Row | ID/g [%] | SMILES
11 | 0.92 | CN(C)Cc1ccccc1Sc1ccc(C(F)(F)F)cc1N

Species: Rattus norvegicus
Experiment: Biodistribution of radioactivity in rat cerebellum upon Tail-Vein injection of [11C]-labeled compound after 60 min
Format: ADME, organism-based
Conditions: in vivo, iv, 1 h

Row | ID/g [%] | SMILES
12 | 0.28 | CN(C)Cc1ccccc1Sc1ccc(C(F)(F)F)cc1N

Species: Rattus norvegicus
Experiment: Biodistribution of radioactivity in rat cortex upon Tail-Vein injection of [11C]-labeled compound after 15 min
Format: ADME, organism-based
Conditions: in vivo, iv, 0.25 h

Row | ID/g [%] | SMILES
13 | 1.06 | CN(C)Cc1ccccc1Sc1ccc(C(F)(F)F)cc1N

Species: Rattus norvegicus
Experiment: Biodistribution of radioactivity in rat cortex upon Tail-Vein injection of [11C]-labeled compound after 30 min
Format: ADME, organism-based
Conditions: in vivo, iv, 0.5 h

Row | ID/g [%] | SMILES
14 | 0.98 | CN(C)Cc1ccccc1Sc1ccc(C(F)(F)F)cc1N

Species: Rattus norvegicus
Experiment: Biodistribution of radioactivity in rat thalamus upon Tail-Vein injection of [11C]-labeled compound after 5 min
Format: ADME, organism-based
Conditions: in vivo, iv

Row | ID/g [%] | SMILES
15 | 1.07 | CN(C)Cc1ccccc1Sc1ccc(C(F)(F)F)cc1N

Species: Rattus norvegicus
Experiment: Biodistribution of radioactivity in rat cortex upon Tail-Vein injection of [11C]-labeled compound after 5 min
Format: ADME, organism-based
Conditions: in vivo, iv

Row | ID/g [%] | SMILES
16 | 1.09 | CN(C)Cc1ccccc1Sc1ccc(C(F)(F)F)cc1N

Species: Rattus norvegicus
Experiment: Biodistribution of radioactivity in rat cortex upon Tail-Vein injection of [11C]-labeled compound after 60 min
Format: ADME, organism-based
Conditions: in vivo, iv, 1 h

Row | ID/g [%] | SMILES
17 | 0.69 | CN(C)Cc1ccccc1Sc1ccc(C(F)(F)F)cc1N

Species: Rattus norvegicus
Experiment: Biodistribution of radioactivity in rat hippocampus upon Tail-Vein injection of [11C]-labeled compound after 15 min
Format: ADME, organism-based
Conditions: in vivo, iv, 0.25 h

Row | ID/g [%] | SMILES
18 | 0.91 | CN(C)Cc1ccccc1Sc1ccc(C(F)(F)F)cc1N

Species: Rattus norvegicus
Experiment: Biodistribution of radioactivity in rat hippocampus upon Tail-Vein injection of [11C]-labeled compound after 30 min
Format: ADME, organism-based
Conditions: in vivo, iv, 0.5 h

Row | ID/g [%] | SMILES
19 | 0.88 | CN(C)Cc1ccccc1Sc1ccc(C(F)(F)F)cc1N

Species: Rattus norvegicus
Experiment: Biodistribution of radioactivity in rat hippocampus upon Tail-Vein injection of [11C]-labeled compound after 5 min
Format: ADME, organism-based
Conditions: in vivo, iv

Row | ID/g [%] | SMILES
20 | 0.92 | CN(C)Cc1ccccc1Sc1ccc(C(F)(F)F)cc1N

Species: Rattus norvegicus
Experiment: Biodistribution of radioactivity in rat hippocampus upon Tail-Vein injection of [11C]-labeled compound after 60 min
Format: ADME, organism-based
Conditions: in vivo, iv, 1 h

Row | ID/g [%] | SMILES
21 | 0.75 | CN(C)Cc1ccccc1Sc1ccc(C(F)(F)F)cc1N

Species: Rattus norvegicus
Experiment: Biodistribution of radioactivity in rat hypothalamus upon Tail-Vein injection of [11C]-labeled compound after 15 min
Format: ADME, organism-based
Conditions: in vivo, iv, 0.25 h

Row | ID/g [%] | SMILES
22 | 1.17 | CN(C)Cc1ccccc1Sc1ccc(C(F)(F)F)cc1N

Species: Rattus norvegicus
Experiment: Biodistribution of radioactivity in rat hypothalamus upon Tail-Vein injection of [11C]-labeled compound after 30 min
Format: ADME, organism-based
Conditions: in vivo, iv, 0.5 h

Row | ID/g [%] | SMILES
23 | 1.23 | CN(C)Cc1ccccc1Sc1ccc(C(F)(F)F)cc1N

Species: Rattus norvegicus
Experiment: Biodistribution of radioactivity in rat hypothalamus upon Tail-Vein injection of [11C]-labeled compound after 5 min
Format: ADME, organism-based
Conditions: in vivo, iv

Row | ID/g [%] | SMILES
24 | 1.02 | CN(C)Cc1ccccc1Sc1ccc(C(F)(F)F)cc1N

Species: Rattus norvegicus
Experiment: Biodistribution of radioactivity in rat hypothalamus upon Tail-Vein injection of [11C]-labeled compound after 60 min
Format: ADME, organism-based
Conditions: in vivo, iv, 1 h

Row | ID/g [%] | SMILES
25 | 0.99 | CN(C)Cc1ccccc1Sc1ccc(C(F)(F)F)cc1N

Species: Rattus norvegicus
Experiment: Biodistribution of radioactivity in rat striatum upon Tail-Vein injection of [11C]-labeled compound after 15 min
Format: ADME, organism-based
Conditions: in vivo, iv, 0.25 h

Row | ID/g [%] | SMILES
26 | 1.02 | CN(C)Cc1ccccc1Sc1ccc(C(F)(F)F)cc1N

Species: Rattus norvegicus
Experiment: Biodistribution of radioactivity in rat striatum upon Tail-Vein injection of [11C]-labeled compound after 30 min
Format: ADME, organism-based
Conditions: in vivo, iv, 0.5 h

Row | ID/g [%] | SMILES
27 | 0.99 | CN(C)Cc1ccccc1Sc1ccc(C(F)(F)F)cc1N

Species: Rattus norvegicus
Experiment: Biodistribution of radioactivity in rat striatum upon Tail-Vein injection of [11C]-labeled compound after 5 min
Format: ADME, organism-based
Conditions: in vivo, iv

Row | ID/g [%] | SMILES
28 | 1.05 | CN(C)Cc1ccccc1Sc1ccc(C(F)(F)F)cc1N

Species: Rattus norvegicus
Experiment: Biodistribution of radioactivity in rat striatum upon Tail-Vein injection of [11C]-labeled compound after 60 min
Format: ADME, organism-based
Conditions: in vivo, iv, 1 h

Row | ID/g [%] | SMILES
29 | 0.72 | CN(C)Cc1ccccc1Sc1ccc(C(F)(F)F)cc1N

Biological target: Sodium-dependent noradrenaline transporter (Homo sapiens, UniProt P23975)
Experiment: In vitro binding affinity on cloned Norepinephrine transporter
Conditions: not given
Method in brief: (§1)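 Competition binding in triplicate on membranes from cloned human transporters. Buffer 50 mM Tris-Cl pH 7.4 with 150 mM NaCl/5 mM KCl (SERT, NET) or 100 mM NaCl (DAT). Incubated 40 min at 37 °C, then filtered on PEI-soaked GF/B filters. Nonspecific binding set with duloxetine 1 µM (SERT), desipramine 10 µM (NET) or nomifensine 10 µM (DAT). IC50 from nonlinear fit; Ki by Cheng-Prusoff.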

Chain of Sodium-dependent noradrenaline transporter (P23975 whole entry): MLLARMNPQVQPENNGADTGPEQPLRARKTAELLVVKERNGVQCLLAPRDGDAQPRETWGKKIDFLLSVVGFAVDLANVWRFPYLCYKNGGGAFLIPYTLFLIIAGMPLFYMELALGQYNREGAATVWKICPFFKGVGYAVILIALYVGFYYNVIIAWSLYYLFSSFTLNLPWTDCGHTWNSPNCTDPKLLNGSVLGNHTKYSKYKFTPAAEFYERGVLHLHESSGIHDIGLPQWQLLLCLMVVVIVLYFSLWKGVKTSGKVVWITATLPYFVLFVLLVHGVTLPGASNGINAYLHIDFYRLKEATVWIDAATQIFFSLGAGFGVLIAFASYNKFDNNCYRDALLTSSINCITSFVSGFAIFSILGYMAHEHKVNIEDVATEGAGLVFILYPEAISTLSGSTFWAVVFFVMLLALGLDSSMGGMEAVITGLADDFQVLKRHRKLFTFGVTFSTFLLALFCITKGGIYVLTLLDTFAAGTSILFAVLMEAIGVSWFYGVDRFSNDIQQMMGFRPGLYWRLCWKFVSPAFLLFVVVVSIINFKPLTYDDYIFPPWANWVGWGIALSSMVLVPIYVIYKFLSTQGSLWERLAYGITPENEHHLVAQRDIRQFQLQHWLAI

Row | Ki [nM] | SMILES
30 | 1200 | CN(C)Cc1ccccc1Sc1ccc(C(F)(F)F)cc1N

Biological target: Sodium-dependent serotonin transporter (Homo sapiens, UniProt P31645)
Experiment: In vitro binding affinity on cloned Serotonin transporter
Conditions: not given
Method in brief: as §1, with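 “transporters. Radioligands: SERT [3H]paroxetine 0.2 nM with 10.3 µg protein, NET [3H]nisoxetine 1.0 nM with 16.9 µg, DAT [3H]WIN 35,428 1.0 nM with 6.2 µg.” for “transporters.”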

Chain of Sodium-dependent serotonin transporter (P31645 whole entry): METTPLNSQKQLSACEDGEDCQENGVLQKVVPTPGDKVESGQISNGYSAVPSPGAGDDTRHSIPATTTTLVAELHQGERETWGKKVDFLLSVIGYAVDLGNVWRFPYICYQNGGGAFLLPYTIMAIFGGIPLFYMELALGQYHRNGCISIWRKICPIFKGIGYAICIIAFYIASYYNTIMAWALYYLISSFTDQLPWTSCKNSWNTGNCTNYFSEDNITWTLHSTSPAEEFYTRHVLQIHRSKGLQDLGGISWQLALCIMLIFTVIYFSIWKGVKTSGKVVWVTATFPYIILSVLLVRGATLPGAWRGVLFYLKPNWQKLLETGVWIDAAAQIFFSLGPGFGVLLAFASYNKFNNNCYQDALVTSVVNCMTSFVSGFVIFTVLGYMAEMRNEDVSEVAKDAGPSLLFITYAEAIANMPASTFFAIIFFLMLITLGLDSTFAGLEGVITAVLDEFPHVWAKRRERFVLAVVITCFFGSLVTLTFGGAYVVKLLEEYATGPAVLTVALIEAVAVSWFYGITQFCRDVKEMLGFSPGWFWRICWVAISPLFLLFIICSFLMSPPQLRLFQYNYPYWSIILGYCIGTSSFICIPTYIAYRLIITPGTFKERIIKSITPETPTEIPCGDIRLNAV

Row | Ki [nM] | SMILES
31 | 0.33 | CN(C)Cc1ccccc1Sc1ccc(C(F)(F)F)cc1N

Species: Rattus norvegicus
Experiment: Biodistribution of radioactivity in rat thalamus upon Tail-Vein injection of [11C]-labeled compound after 60 min
Format: ADME, organism-based
Conditions: in vivo, iv, 1 h

Row | ID/g [%] | SMILES
32 | 0.89 | CN(C)Cc1ccccc1Sc1ccc(C(F)(F)F)cc1N

Biological target: Sodium-dependent dopamine transporter (Homo sapiens, UniProt Q01959)
Experiment: In vitro binding affinity on cloned Dopamine transporter
Conditions: not given
Method in brief: as §1, with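 “transporters. Radioligands: SERT [3H]paroxetine 0.2 nM with 10.3 µg protein, NET [3H]nisoxetine 1.0 nM with 16.9 µg, DAT [3H]WIN 35,428 1.0 nM with 6.2 µg.” for “transporters.”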

Chain of Sodium-dependent dopamine transporter (Q01959 whole entry): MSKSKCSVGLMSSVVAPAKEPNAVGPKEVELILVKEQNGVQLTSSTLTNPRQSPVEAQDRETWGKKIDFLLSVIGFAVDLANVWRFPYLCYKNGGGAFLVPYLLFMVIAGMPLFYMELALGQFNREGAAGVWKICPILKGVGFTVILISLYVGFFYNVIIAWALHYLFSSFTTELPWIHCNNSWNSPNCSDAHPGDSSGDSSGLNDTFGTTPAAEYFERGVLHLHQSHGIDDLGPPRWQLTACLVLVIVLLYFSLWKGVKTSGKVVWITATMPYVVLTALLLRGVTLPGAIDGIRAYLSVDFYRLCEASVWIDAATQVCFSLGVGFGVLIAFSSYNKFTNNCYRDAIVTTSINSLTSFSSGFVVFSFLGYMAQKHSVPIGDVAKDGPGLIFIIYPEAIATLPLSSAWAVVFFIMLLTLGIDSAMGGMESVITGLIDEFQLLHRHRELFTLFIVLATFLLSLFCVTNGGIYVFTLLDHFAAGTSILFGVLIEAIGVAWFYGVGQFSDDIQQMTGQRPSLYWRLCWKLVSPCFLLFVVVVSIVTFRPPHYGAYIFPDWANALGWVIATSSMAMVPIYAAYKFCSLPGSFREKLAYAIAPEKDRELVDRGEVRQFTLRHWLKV

Row | Ki [nM] | SMILES
33 | 2040 | CN(C)Cc1ccccc1Sc1ccc(C(F)(F)F)cc1N

Source: ChEMBL document CHEMBL1133614, “Novel radiotracers for imaging the serotonin transporter by positron emission tomography: synthesis, radiosynthesis, and in vitro and ex vivo evaluation of (11)C-labeled 2-(phenylthio)araalkylamines” (J Med Chem, 2000)
